Measured values gathered from unrelated publications.
Target: Maternal embryonic leucine zipper kinase (MELK, Homo sapiens, UniProt Q14680)

| Structure (SMILES) | read-out | technique | tested at | remaining binding [%] |
| --- | --- | --- | --- | --- |
| CC1CCCN1c1nccc(-c2cnn3ncccc23)n1 (stereo not shown) | binding |  | 1 µM | 97 |
| Nc1ncc2c(n1)-c1c([nH]c3ccc(C#CC4CC4)cc13)CCCC2 | binding | competition with immobilised ligand | 1 µM | 100 |
| COc1ccc2c(c1)O[C@@H](c1ccc(OC)c(OC)c1)C[C@H]2NC(=O)C1(c2ccc3c(c2)OC(F)(F)O3)CC1 | cell-free assay | competition with immobilised ligand | 1 µM | 65 |
| FC(F)(F)Oc1cccc(-c2cnc3ccc(-c4ccncc4)nn23)c1 | cell-free assay | competition with immobilised ligand | 5 µM | 56 |
| O=C(Nc1c[nH]nc1C(=O)NC1CCNCC1)c1cc(F)cc(F)c1 | binding | competition with immobilised ligand | 1 µM | 82 |
| CCN1CCN(Cc2ccc(C(=O)Nc3ccc(C)c(Oc4ccc5c(c4)CC(=O)N5)c3)cc2C(F)(F)F)CC1 | binding | competition with immobilised ligand | 1 µM | 100 |
| CNC(=O)Nc1ccc2c(c1)CC[C@@]21OC(=O)N(CC(=O)N(Cc2ccc(F)cc2)[C@@H](C)C(F)(F)F)C1=O | cell-free assay | competition with immobilised ligand | 1 µM | 91 |
| O=C(c1ccc(Nc2ncc(Cl)c(-c3cc4ccccc4s3)n2)cc1)N1CCC(N2CCCC2)CC1 | binding | competition with immobilised ligand | 1 µM | 64 |
| CN(c1ccnc(CNc2nc(Nc3ccc4c(c3)CC(=O)N4)ncc2C(F)(F)F)n1)S(C)(=O)=O | cell-free assay | competition with immobilised ligand | 1 µM | 40 |
| COc1cnc(Nc2cccc(S(N)(=O)=O)c2)nc1N1CCN(c2ccccc2)C(=O)C1 | binding | competition with immobilised ligand | 1 µM | 100 |
| O=C(c1ccc(Nc2ncc(Cl)c(-c3ccc(Cl)s3)n2)cc1)N1CCC(N2CCCC2)CC1 | binding | competition with immobilised ligand | 1 µM | 54 |
| C[C@@H](c1ccc(-n2cnc3c(N)ncnc32)cc1)N1CCc2nn(C)c(Cc3ccccc3)c2C1=O | binding | competition with immobilised ligand | 0.1 µM | 93 |
| C[C@H]1CCN(c2nccc(-c3cnn4ncccc34)n2)C1 | binding |  | 1 µM | 33 |
| COc1ncc2cc3ccccc3nc2c1C#N | cell-free assay | competition with immobilised ligand | 5 µM | 83 |
| c1cnn2ncc(-c3ccnc(N4CCC45COC5)n3)c2c1 | binding |  | 1 µM | 52 |
| O=C(c1ccc(Nc2nccc(-c3cc4ccccc4s3)n2)cc1)N1CCC(N2CCCC2)CC1 | binding | competition with immobilised ligand | 1 µM | 100 |
| F[C@@H]1CCN(c2nccc(-c3cnn4ncccc34)n2)C1 | binding |  | 1 µM | 100 |
| CCC(=O)N[C@@H]1CC[C@H](C(=O)N(C)c2ccc(-c3nc4ccccc4o3)cc2)C1 | cell-free assay | competition with immobilised ligand | 1 µM | 100 |
| CN(C)c1ncc(F)c(-c2cnn3ncccc23)n1 | binding |  | 1 µM | 79 |
| CCCCN(CCCC)C(=O)CN1C[C@H](c2cc(OC)c3c(c2)OCO3)[C@@H](C(=O)O)[C@@H]1CC(C)(C)CCC | cell-free assay | competition with immobilised ligand | 1 µM | 100 |
| N[C@H]1CCN(c2nccc(-c3cnn4ncccc34)n2)C1 | binding |  | 1 µM | 69 |
| CN([C@@H]1CCc2c(CC(=O)O)c3cc(S(C)(=O)=O)ccc3n2C1)S(=O)(=O)c1ccc(F)cc1 | cell-free assay | competition with immobilised ligand | 1 µM | 84 |
